# Results: publication PMC4115637 (Pharmacology Research & Perspectives, 2014)
# Where a chain is given by its changes, count along the chain named.
# Experiments:
# [1] = biological target: T1, TRPV3 in HaCaT cells (Homo sapiens, UniProt Q8NET8); assay: Calcium flux in HaCaT cells; assay type: cell-based
# T1 sequence (Q8NET8 1-790): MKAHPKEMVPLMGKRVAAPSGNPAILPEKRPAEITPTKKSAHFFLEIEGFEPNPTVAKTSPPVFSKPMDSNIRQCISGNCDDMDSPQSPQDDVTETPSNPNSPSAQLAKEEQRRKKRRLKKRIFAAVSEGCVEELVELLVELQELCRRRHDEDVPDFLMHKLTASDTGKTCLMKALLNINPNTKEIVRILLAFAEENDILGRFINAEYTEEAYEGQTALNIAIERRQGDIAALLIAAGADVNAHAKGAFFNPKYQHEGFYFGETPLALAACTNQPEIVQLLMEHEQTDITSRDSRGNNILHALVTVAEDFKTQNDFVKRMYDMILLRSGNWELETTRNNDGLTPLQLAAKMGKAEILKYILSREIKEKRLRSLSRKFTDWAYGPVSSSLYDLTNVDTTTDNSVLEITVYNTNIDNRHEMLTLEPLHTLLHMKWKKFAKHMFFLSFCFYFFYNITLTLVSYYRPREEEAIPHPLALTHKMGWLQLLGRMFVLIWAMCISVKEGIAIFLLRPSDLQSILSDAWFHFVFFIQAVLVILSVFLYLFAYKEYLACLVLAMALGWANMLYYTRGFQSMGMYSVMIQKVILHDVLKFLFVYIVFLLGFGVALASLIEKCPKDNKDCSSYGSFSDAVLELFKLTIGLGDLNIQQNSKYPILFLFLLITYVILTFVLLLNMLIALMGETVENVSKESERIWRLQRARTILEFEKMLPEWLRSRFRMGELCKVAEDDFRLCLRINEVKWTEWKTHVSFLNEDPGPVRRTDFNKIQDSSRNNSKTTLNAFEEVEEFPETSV
# [2] = biological target: human TRPM8 (Homo sapiens, UniProt Q7Z2W7); assay: Calcium flux in HEK-293 cells overexpressing TRPM8; assay type: cell-based; settings: concentrations up to 1 mmol/L
# [3] = biological target: T2, human TRPV3 (Homo sapiens, UniProt Q8NET8); assay: Whole-cell recordings in TRPV3-overexpressing HEK-293 cells; assay type: cell-based; settings: 250 μmol/L, 500 μmol/L, 1 mmol/L; negative holding potential
# T2 sequence (Q8NET8 1-790): T1 sequence (Q8NET8 1-790)
# Summary of the method: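 HEK-293 cells stably overexpressing human TRPV3 were plated on concanavalin A-coated coverslips and used within 24 h. Whole-cell voltage clamp at −60 or −70 mV with 3–5 MΩ pipettes. External saline: NaCl/KCl/MgCl2/HEPES/glucose/2 mmol/L CaCl2, pH 7.4. CsCl/EGTA internal, pH 7.3. Test compound was perfused or injected, with a fresh cell for each recording. Peak versus basal inward current was compared by one-tailed paired t-test.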
# [4] = biological target: human TRPV1 (Homo sapiens, UniProt Q8NER1); assay: Calcium flux in HEK-293 cells overexpressing TRPV1; assay type: cell-based; settings: concentrations up to 1 mmol/L
# [5] = biological target: T3, TRPV3-H426N (Homo sapiens, UniProt Q8NET8, H426N); assay: Calcium flux in HEK-293 cells transiently transfected with TRPV3-H426N; assay type: cell-based
# T3 sequence (Q8NET8 1-790 H426N): T1 sequence (Q8NET8 1-790) with H426N
# [6] = system: neomycin-induced hair cell loss; settings: ref Coffin et al. [2010]; cited from earlier work
# [7] = biological target: T2, human TRPV3; assay: Re-evaluation of screening hits as TRPV3 agonists; assay type: cell-based; settings: Table 1
# Chain of human TRPM8 (Q7Z2W7 whole entry): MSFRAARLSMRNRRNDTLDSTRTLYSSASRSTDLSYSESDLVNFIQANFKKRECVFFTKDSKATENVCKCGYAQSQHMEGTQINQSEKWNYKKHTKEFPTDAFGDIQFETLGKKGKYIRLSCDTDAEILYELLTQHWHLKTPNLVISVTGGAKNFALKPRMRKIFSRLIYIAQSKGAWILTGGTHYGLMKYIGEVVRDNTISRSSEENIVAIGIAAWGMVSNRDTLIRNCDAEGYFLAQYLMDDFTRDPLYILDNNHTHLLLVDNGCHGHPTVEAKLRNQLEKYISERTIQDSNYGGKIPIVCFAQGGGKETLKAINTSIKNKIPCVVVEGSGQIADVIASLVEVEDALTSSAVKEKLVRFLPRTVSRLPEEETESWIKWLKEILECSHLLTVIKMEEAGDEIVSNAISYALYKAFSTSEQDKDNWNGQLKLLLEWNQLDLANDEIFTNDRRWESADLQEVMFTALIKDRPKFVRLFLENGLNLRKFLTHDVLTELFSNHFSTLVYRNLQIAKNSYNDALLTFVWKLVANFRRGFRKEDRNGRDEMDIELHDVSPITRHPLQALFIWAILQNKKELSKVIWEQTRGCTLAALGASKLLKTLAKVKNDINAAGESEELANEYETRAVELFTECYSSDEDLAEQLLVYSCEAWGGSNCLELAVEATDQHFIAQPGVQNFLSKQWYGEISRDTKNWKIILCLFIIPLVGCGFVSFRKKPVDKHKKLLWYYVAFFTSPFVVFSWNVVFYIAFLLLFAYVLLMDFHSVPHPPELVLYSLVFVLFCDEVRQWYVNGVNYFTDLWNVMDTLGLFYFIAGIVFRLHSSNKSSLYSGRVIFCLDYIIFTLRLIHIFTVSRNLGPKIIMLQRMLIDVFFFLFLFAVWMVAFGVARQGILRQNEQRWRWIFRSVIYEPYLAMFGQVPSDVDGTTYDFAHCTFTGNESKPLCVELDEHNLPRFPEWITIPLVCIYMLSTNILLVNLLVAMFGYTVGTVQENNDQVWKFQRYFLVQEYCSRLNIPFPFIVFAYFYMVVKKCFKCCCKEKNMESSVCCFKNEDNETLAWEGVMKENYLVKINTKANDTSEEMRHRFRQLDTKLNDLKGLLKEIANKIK
# Chain of human TRPV1 (Q8NER1 whole entry): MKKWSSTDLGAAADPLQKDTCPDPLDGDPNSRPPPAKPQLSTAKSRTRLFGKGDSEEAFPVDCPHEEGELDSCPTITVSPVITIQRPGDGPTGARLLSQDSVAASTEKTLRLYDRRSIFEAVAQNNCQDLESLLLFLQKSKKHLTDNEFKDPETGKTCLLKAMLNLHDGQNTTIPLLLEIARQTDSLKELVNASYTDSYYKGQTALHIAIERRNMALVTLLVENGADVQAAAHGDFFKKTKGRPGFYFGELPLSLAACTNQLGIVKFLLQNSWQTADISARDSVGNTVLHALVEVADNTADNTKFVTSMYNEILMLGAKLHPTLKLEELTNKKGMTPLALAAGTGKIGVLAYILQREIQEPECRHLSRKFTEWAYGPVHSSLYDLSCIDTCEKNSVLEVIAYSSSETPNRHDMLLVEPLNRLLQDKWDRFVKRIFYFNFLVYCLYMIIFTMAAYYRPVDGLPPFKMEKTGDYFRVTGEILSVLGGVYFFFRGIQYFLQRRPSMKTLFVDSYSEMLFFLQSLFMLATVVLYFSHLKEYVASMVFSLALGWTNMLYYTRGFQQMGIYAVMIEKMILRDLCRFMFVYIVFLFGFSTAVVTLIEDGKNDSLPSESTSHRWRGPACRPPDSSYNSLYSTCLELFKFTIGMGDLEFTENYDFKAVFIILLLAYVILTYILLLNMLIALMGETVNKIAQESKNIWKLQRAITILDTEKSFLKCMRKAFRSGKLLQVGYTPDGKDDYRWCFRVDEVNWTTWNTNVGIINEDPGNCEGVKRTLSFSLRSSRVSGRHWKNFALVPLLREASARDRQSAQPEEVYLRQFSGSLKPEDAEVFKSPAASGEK
smiles,measurement,setting,value
CCN(CC)CCOC(=O)C(c1ccccc1)C1CCCCC1 (stereo not drawn) [drofenine],EC50,[1],605 µM
same,maximum change in fluorescence relative to ionomycin,[1]; HaCaT cells,~80%
same,activation of TRPM8,[2],not observed
same,inward currents,[3],dose-dependently induced inward currents
same,activation of TRPV1,[4],not observed
same,calcium flux in TRPV3-H426N relative to TRPV3-WT,[5]; agonist 100 μmol/L,reduced activation relative to TRPV3-WT
same,calcium flux in TRPV3-H426N relative to TRPV3-WT,[5]; agonist 200 μmol/L,did not reduce TRPV3 activation
same,effect on neomycin-induced hair cell loss,[6],inhibitor of neomycin-induced hair cell loss
same,Comment(s): re-evaluation as TRPV3 agonist,[7],TRPV3-selective agonist
